ChEMBL document CHEMBL1128459, “Characterization of potent and selective antagonists at postsynaptic 5-HT1A receptors in a series of N4-substituted arylpiperazines” (J Med Chem, 1995)
Blank lines part the entries; values can stand above or below the compound they belong to.

Experiments:
[1] = Ratio of MED (agonist) to that of MED (antagonist) values.; assay type: functional
How it was run: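 The MED for inducing hypothermia alone was divided by the MED for blocking 8-OH-DPAT (0.16 mg/kg sc) hypothermia. Both MEDs came from sc dosing in male Wistar rats and were tested against vehicle by ANOVA with Dunnett's test, P < 0.05.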

Rattus norvegicus [2] = test: Compound after subcutaneous administration was evaluated for antagonist activity against hypothermia induced by 8-hydroxy -DPAT in rat; assay type: functional; settings: sc, read-out: ID50 (the source's name)
How it was run: (§1)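 Male Wistar rats (200-220 g) had rectal temperature taken, then received the test drug sc in distilled water (1.0 mL/kg). After 30 min they got 8-OH-DPAT 0.16 mg/kg sc, and temperature was remeasured 30 min later. Change from basal was scored.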

[3] = molecular target: D(2) dopamine receptor (Rattus norvegicus) (UniProt P61169)
Chain of D(2) dopamine receptor (Rattus norvegicus) (P61169 whole entry): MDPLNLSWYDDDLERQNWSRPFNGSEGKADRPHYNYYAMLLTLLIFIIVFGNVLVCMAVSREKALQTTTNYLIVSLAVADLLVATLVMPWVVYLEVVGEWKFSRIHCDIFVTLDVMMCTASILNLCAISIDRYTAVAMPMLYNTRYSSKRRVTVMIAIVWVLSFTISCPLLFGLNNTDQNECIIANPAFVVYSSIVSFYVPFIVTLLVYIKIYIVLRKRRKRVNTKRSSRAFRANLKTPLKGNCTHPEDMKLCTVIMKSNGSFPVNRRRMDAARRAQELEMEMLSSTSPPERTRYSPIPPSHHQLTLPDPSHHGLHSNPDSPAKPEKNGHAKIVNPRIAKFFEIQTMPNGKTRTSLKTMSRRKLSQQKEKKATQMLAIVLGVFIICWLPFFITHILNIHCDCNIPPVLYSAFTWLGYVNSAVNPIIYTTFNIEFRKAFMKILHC

D(2) dopamine receptor = D(2) dopamine receptor (Rattus norvegicus, UniProt P61169); test: In vitro binding affinity towards dopamine D2 receptor in rat striatum was determined using [3H]-spiperone as radioligand; assay type: tissue-based
Chain of D(2) dopamine receptor (P61169 whole entry): as above
How it was run: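 Rat striatal membranes (1/300 wt/vol), no preincubation, in 50 mM Tris pH 7.4 with CaCl2, ascorbic acid, 5 mM KCl, 1 mM MgCl2 and 120 mM NaCl. Ligand 0.2 nM [3H]spiperone, with 100 nM ketanserin masking 5-HT2A sites; raclopride defined nonspecific binding. Incubation 30 min at 37 °C, then filtration. pKi derived from regression-based IC50.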

[4] = molecular target: Serotonin 1a (5-HT1a) receptor/Adrenergic receptor alpha-1 (Rattus norvegicus) (UniProt P15823+P23944+P43140+P19327); test: Ki ratio measured as the Ki values of alpha-1 adrenergic receptor to that of 5-hydroxytryptamine 1A receptor; assay type: protein assay
Rattus norvegicus [5] = species: Rattus norvegicus; test: Maximum antagonist effect (% effect) expressed relative to 8-hydroxy-DPAT (100%); assay type: functional
How it was run: (§2)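 In the rat rectal-temperature model (sc dosing, 8-OH-DPAT 0.16 mg/kg sc for antagonism), the maximal percentage of induced hypothermia (agonist) and of block of 8-OH-DPAT hypothermia (antagonist) was recorded. Each value is given with the dose at which it was reached.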

Rattus norvegicus [6] = test: Minimum effective antagonist dose administered subcutaneously; assay type: functional; settings: sc, read-out: MED; how it was run: as §1
[7] = molecular target: T1, 5-hydroxytryptamine receptor 1A (Rattus norvegicus, UniProt P19327); test: Binding affinity at 5-hydroxytryptamine 1A receptor
T1 sequence (P19327 whole entry): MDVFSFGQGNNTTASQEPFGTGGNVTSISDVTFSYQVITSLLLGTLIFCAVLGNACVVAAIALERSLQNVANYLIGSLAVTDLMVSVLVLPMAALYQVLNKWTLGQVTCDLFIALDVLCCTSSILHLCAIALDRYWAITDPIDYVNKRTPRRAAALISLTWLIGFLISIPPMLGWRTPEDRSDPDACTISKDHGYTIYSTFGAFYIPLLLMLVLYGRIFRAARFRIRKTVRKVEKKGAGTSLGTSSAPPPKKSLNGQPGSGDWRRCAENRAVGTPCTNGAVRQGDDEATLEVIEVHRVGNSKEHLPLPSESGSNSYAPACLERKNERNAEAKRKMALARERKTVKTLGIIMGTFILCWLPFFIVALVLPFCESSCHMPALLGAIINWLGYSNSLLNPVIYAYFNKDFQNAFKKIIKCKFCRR
How it was run: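 Rat hippocampal membranes (1/100 wt/vol) in 50 mM Tris pH 7.7 with 4 mM CaCl2, 0.1% ascorbic acid and pargyline. Membranes were spun at 25000g, preincubated 30 min at 37 °C and respun, then incubated with 0.4 nM [3H]-8-OH-DPAT for 30 min at 25 °C. 5-HT defined nonspecific binding, and samples were filtered on PEI-soaked GF/B. IC50 came from regression; pKi = −log[IC50/(1+[L]/Kd)].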

Rattus norvegicus [8] = test: Minimum effective agonist dose administered subcutaneously; assay type: functional; settings: sc, read-out: MED
How it was run: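 Male Wistar rats (200-220 g) were given the test drug alone sc in water (1.0 mL/kg), with vehicle reinjected at 30 min. Rectal temperature change from basal was measured 60 min after the first injection. MED for hypothermia was set against vehicle by ANOVA with Dunnett's test, P < 0.05.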

Rattus norvegicus [9] = species: Rattus norvegicus; test: Maximum agonist effect (% effect) expressed relative to 8-hydroxy-DPAT (100%); assay type: functional; how it was run: as §2
[10] = molecular target: 5-hydroxytryptamine receptor 1B (Rattus norvegicus, UniProt P28564); test: Binding affinity at 5-hydroxytryptamine 1B receptor
Chain of 5-hydroxytryptamine receptor 1B (P28564 whole entry): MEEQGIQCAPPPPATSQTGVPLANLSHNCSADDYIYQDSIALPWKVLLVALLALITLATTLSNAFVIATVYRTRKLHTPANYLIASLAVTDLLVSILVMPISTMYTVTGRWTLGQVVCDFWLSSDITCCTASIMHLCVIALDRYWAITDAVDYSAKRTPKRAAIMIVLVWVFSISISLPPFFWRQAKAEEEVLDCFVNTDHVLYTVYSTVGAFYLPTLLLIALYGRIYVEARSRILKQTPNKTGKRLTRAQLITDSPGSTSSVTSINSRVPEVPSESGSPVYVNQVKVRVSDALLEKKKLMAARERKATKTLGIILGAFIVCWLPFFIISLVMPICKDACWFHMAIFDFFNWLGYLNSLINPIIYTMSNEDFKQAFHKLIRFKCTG
How it was run: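 Rat frontal cortex membranes (1/40 wt/vol) were homogenized in 50 mM Tris pH 7.7 with pargyline, 4 mM CaCl2 and 0.1% ascorbic acid, then preincubated for 30 min at 37 °C. Labelled with 2.0 nM [3H]-5-HT, with 100 nM 8-OH-DPAT and 100 nM mesulergine masking 5-HT1A/5-HT2A sites; 5-CT defined nonspecific binding.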

[11] = molecular target: T2, Adrenergic receptor alpha-1 (Rattus norvegicus, UniProt P15823+P23944+P43140); test: In vitro binding affinity towards Alpha-1 adrenergic receptor in rat cortex was determined using [3H]prazosin as radioligand
T2 sequence (P15823 whole entry): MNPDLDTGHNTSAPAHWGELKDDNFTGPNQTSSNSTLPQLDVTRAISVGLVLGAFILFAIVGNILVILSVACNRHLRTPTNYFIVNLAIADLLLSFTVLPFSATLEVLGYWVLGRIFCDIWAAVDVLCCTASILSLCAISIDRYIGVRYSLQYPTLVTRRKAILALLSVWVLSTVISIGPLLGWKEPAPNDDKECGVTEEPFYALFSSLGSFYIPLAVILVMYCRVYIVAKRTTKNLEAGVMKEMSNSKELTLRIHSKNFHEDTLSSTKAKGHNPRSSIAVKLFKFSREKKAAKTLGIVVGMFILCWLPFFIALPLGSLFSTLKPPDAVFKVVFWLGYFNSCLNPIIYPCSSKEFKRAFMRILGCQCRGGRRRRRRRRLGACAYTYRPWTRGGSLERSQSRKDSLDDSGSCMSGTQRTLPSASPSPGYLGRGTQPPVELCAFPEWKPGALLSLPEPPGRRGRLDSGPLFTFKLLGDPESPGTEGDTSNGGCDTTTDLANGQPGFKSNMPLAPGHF
T2 sequence (P23944 whole entry): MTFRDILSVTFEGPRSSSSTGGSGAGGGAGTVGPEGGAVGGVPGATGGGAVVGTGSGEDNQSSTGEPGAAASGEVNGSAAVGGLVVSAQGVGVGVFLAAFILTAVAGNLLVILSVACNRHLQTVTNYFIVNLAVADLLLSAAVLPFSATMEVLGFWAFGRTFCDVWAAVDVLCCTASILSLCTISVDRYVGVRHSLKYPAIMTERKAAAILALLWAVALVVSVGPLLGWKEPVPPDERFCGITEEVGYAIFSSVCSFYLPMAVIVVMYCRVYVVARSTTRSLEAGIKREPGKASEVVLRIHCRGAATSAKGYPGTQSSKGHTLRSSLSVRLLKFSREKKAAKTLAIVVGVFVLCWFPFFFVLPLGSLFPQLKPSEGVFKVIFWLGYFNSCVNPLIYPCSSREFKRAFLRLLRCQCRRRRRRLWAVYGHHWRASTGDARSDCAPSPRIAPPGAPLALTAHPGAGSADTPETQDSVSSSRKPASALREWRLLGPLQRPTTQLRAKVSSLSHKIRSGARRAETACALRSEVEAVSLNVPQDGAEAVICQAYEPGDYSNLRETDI
T2 sequence (P43140 whole entry): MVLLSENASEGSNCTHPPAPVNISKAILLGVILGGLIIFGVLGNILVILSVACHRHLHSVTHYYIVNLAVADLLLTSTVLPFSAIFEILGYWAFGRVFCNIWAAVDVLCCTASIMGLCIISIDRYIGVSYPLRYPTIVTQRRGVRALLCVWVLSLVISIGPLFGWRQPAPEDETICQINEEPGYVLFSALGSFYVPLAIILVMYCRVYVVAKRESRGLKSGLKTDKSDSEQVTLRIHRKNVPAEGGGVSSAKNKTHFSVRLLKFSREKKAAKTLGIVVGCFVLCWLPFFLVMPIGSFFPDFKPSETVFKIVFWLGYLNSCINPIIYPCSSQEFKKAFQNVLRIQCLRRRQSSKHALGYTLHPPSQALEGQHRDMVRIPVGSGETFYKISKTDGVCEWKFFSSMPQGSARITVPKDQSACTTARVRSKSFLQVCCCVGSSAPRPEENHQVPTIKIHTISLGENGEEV
How it was run: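 Rat frontal cortex membranes (1/80 wt/vol), no preincubation, in 50 mM Tris pH 7.6 with 4 mM CaCl2 and 0.1% ascorbic acid. Ligand 0.2 nM [3H]prazosin, with phentolamine for nonspecific binding. Incubation 60 min at 25 °C, then filtration. IC50 obtained by regression and converted to pKi with radioligand Kd from saturation experiments.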

[12] = molecular target: D(2) dopamine receptor (Rattus norvegicus) (UniProt P61169); test: Inhibitory activity against methyl-phenidate-induced gnawing at dopamine D2 receptor in rat
How it was run: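 Male Wistar rats (200-220 g) received the test drug sc in water (1.0 mL/kg), then methylphenidate 40.0 mg/kg ip 30 min later. Observation began 30 min after that. Gnawing bouts were counted in 10 s per minute (maximum 10) by a blinded observer.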

SMILES: Clc1cccc2c1CC2CCN1CCN(c2cccc3c2OCCO3)CC1 (stereo unspecified)
- Ratio [1]: 32
- ED50 (Rattus norvegicus [2]): 1.13 mg/kg
- ID50 [3]: > 40 mg/kg
- Ki (D(2) dopamine receptor): 0.0603 µM
- Ki ratio [4]: 28.8
- Max effect (Rattus norvegicus [5]): 96%
- minimal effective dose (Rattus norvegicus [6]): 1.25 mg/kg
- Ki [7]: 0.00224 µM
- minimal effective dose (Rattus norvegicus [8]): 40 mg/kg
- Max effect (Rattus norvegicus [9]): 52%
- Ki [10]: 0.708 µM
- Log Ki [11]: -7.19

- ID50 [12]: > 40 mg/kg
- Ki [7]: 0.00398 µM
- Ki [10]: 0.55 µM
SMILES: Clc1cccc2c1CC2CN1CCN(c2cccc3c2OCCO3)CC1 (stereo unspecified)
- Ratio [1]: 63.5
- ED50 (Rattus norvegicus [2]): 0.8 mg/kg
- Max effect (Rattus norvegicus [5]): 100%
- minimal effective dose (Rattus norvegicus [6]): 0.63 mg/kg
- minimal effective dose (Rattus norvegicus [8]): 40 mg/kg
- Max effect (Rattus norvegicus [9]): 0%
